{
  "source": "ChEMBL document CHEMBL1134088",
  "about": "“Fine Tuning of physico-chemical parameters to optimise a new series of novobiocin analogues” (Bioorg Med Chem Lett, 2001)",
  "data": [
    {"test_system": "Staphylococcus aureus", "test": "Compound was evaluated for its minimum inhibitory concentration against Staphylococcus aureus", "type": "functional", "in_short": "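MIC by 2-fold broth microdilution, read after 24-h incubation; S. aureus strain 011HT3, no particular resistance phenotype.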", "units": {"MIC": "µg/mL"}, "values": [
      {"smiles": "CO[C@@H]1[C@@H](OC(=O)c2ccc(C)[nH]2)[C@@H](O)[C@H](Oc2ccc3c(N4CCNC(C)C4)cc(=O)oc3c2C)OC1(C)C", "note": "(some centres not stated)", "MIC": 2.5},
      {"smiles": "CO[C@@H]1[C@@H](OC(N)=O)[C@@H](O)[C@H](Oc2ccc3c(O)c(NC(=O)c4ccc(O)c(CC=C(C)C)c4)c(=O)oc3c2C)OC1(C)C", "note": "[NOVOBIOCIN]", "MIC": "< 0.04"},
      {"smiles": "CO[C@@H]1[C@@H](OC(=O)c2ccc(C)[nH]2)[C@@H](O)[C@H](Oc2ccc3c(N4CC[N+](C)(C)CC4)cc(=O)oc3c2C)OC1(C)C", "MIC": "> 40"},
      {"smiles": "CO[C@@H]1[C@@H](OC(=O)c2ccc(C)[nH]2)[C@@H](O)[C@H](Oc2ccc3c(N4CCN(C)CC4)c(Cl)c(=O)oc3c2C)OC1(C)C", "MIC": 1.2},
      {"smiles": "CO[C@@H]1[C@@H](OC(=O)c2ccc(C)[nH]2)[C@@H](O)[C@H](Oc2ccc3c(N4CCC(N(C)C)CC4)cc(=O)oc3c2C)OC1(C)C", "MIC": 2.5},
      {"smiles": "CCN1CCN(c2cc(=O)oc3c(C)c(O[C@@H]4OC(C)(C)[C@H](OC)[C@@H](OC(=O)c5ccc(C)[nH]5)[C@H]4O)ccc23)CC1", "MIC": 0.6},
      {"smiles": "CO[C@@H]1[C@@H](OC(=O)c2ccc(C)[nH]2)[C@@H](O)[C@H](Oc2ccc3c(N(C)CCN(C)C)cc(=O)oc3c2C)OC1(C)C", "MIC": 5},
      {"smiles": "CO[C@@H]1[C@@H](OC(=O)c2ccc(C)[nH]2)[C@@H](O)[C@H](Oc2ccc3c(N4CCN(c5ccccn5)CC4)cc(=O)oc3c2C)OC1(C)C", "MIC": 0.3},
      {"smiles": "CO[C@@H]1[C@@H](OC(=O)c2ccc(C)[nH]2)[C@@H](O)[C@H](Oc2ccc3c(N4CCNCC4)cc(=O)oc3c2C)OC1(C)C", "MIC": 5},
      {"smiles": "CO[C@@H]1[C@@H](OC(=O)c2ccc(C)[nH]2)[C@@H](O)[C@H](Oc2ccc3c(N4CC(C)NC(C)C4)cc(=O)oc3c2C)OC1(C)C", "note": "(some centres not stated)", "MIC": 2.5},
      {"smiles": "CO[C@@H]1[C@@H](OC(=O)c2ccc(C)[nH]2)[C@@H](O)[C@H](Oc2ccc3c(N4CCN(C)CC4)cc(=O)oc3c2C)OC1(C)C", "MIC": 0.15}
    ]},
    {"target": "DNA gyrase (Escherichia coli, UniProt P0AES4+P0AES6)", "test": "Inhibitory activity against Escherichia coli DNA gyrase", "type": "protein-complex assay", "units": {"IC50": "nM"}, "values": [
      {"smiles": "CO[C@@H]1[C@@H](OC(=O)c2ccc(C)[nH]2)[C@@H](O)[C@H](Oc2ccc3c(N4CCNC(C)C4)cc(=O)oc3c2C)OC1(C)C", "note": "(some centres not stated)", "IC50": 225},
      {"smiles": "CO[C@@H]1[C@@H](OC(=O)c2ccc(C)[nH]2)[C@@H](O)[C@H](Oc2ccc3c(N4CC[N+](C)(C)CC4)cc(=O)oc3c2C)OC1(C)C", "IC50": 245},
      {"smiles": "CO[C@@H]1[C@@H](OC(=O)c2ccc(C)[nH]2)[C@@H](O)[C@H](Oc2ccc3c(N4CCN(C)CC4)c(Cl)c(=O)oc3c2C)OC1(C)C", "IC50": 847},
      {"smiles": "CO[C@@H]1[C@@H](OC(=O)c2ccc(C)[nH]2)[C@@H](O)[C@H](Oc2ccc3c(N4CCC(N(C)C)CC4)cc(=O)oc3c2C)OC1(C)C", "IC50": 480},
      {"smiles": "CCN1CCN(c2cc(=O)oc3c(C)c(O[C@@H]4OC(C)(C)[C@H](OC)[C@@H](OC(=O)c5ccc(C)[nH]5)[C@H]4O)ccc23)CC1", "IC50": 439},
      {"smiles": "CO[C@@H]1[C@@H](OC(=O)c2ccc(C)[nH]2)[C@@H](O)[C@H](Oc2ccc3c(N(C)CCN(C)C)cc(=O)oc3c2C)OC1(C)C", "IC50": 628},
      {"smiles": "CO[C@@H]1[C@@H](OC(=O)c2ccc(C)[nH]2)[C@@H](O)[C@H](Oc2ccc3c(N4CCN(c5ccccn5)CC4)cc(=O)oc3c2C)OC1(C)C", "IC50": 1780},
      {"smiles": "CO[C@@H]1[C@@H](OC(=O)c2ccc(C)[nH]2)[C@@H](O)[C@H](Oc2ccc3c(N4CCNCC4)cc(=O)oc3c2C)OC1(C)C", "IC50": 231},
      {"smiles": "CO[C@@H]1[C@@H](OC(=O)c2ccc(C)[nH]2)[C@@H](O)[C@H](Oc2ccc3c(N4CC(C)NC(C)C4)cc(=O)oc3c2C)OC1(C)C", "note": "(some centres not stated)", "IC50": 281},
      {"smiles": "CO[C@@H]1[C@@H](OC(=O)c2ccc(C)[nH]2)[C@@H](O)[C@H](Oc2ccc3c(N4CCN(C)CC4)cc(=O)oc3c2C)OC1(C)C", "IC50": 540}
    ]},
    {"test_system": "Staphylococcus aureus", "test": "Compound was evaluated for its minimum inhibitory concentration against Staphylococcus aureus in presence of 10% serum", "type": "functional", "in_short": "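MIC against S. aureus strain 011HT3 (no particular resistance phenotype) in medium containing serum proteins; 2-fold broth microdilution, read after 24-h incubation.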", "units": {"MIC": "µg/mL"}, "values": [
      {"smiles": "CO[C@@H]1[C@@H](OC(=O)c2ccc(C)[nH]2)[C@@H](O)[C@H](Oc2ccc3c(N4CCNC(C)C4)cc(=O)oc3c2C)OC1(C)C", "note": "(some centres not stated)", "MIC": 2.5},
      {"smiles": "CO[C@@H]1[C@@H](OC(N)=O)[C@@H](O)[C@H](Oc2ccc3c(O)c(NC(=O)c4ccc(O)c(CC=C(C)C)c4)c(=O)oc3c2C)OC1(C)C", "note": "[NOVOBIOCIN]", "MIC": 2.5},
      {"smiles": "CO[C@@H]1[C@@H](OC(=O)c2ccc(C)[nH]2)[C@@H](O)[C@H](Oc2ccc3c(N4CC[N+](C)(C)CC4)cc(=O)oc3c2C)OC1(C)C", "MIC": "> 40"},
      {"smiles": "CO[C@@H]1[C@@H](OC(=O)c2ccc(C)[nH]2)[C@@H](O)[C@H](Oc2ccc3c(N4CCN(C)CC4)c(Cl)c(=O)oc3c2C)OC1(C)C", "MIC": 20},
      {"smiles": "CO[C@@H]1[C@@H](OC(=O)c2ccc(C)[nH]2)[C@@H](O)[C@H](Oc2ccc3c(N4CCC(N(C)C)CC4)cc(=O)oc3c2C)OC1(C)C", "MIC": 2.5},
      {"smiles": "CCN1CCN(c2cc(=O)oc3c(C)c(O[C@@H]4OC(C)(C)[C@H](OC)[C@@H](OC(=O)c5ccc(C)[nH]5)[C@H]4O)ccc23)CC1", "MIC": 2.5},
      {"smiles": "CO[C@@H]1[C@@H](OC(=O)c2ccc(C)[nH]2)[C@@H](O)[C@H](Oc2ccc3c(N(C)CCN(C)C)cc(=O)oc3c2C)OC1(C)C", "MIC": 5},
      {"smiles": "CO[C@@H]1[C@@H](OC(=O)c2ccc(C)[nH]2)[C@@H](O)[C@H](Oc2ccc3c(N4CCN(c5ccccn5)CC4)cc(=O)oc3c2C)OC1(C)C", "MIC": 10},
      {"smiles": "CO[C@@H]1[C@@H](OC(=O)c2ccc(C)[nH]2)[C@@H](O)[C@H](Oc2ccc3c(N4CCNCC4)cc(=O)oc3c2C)OC1(C)C", "MIC": 5},
      {"smiles": "CO[C@@H]1[C@@H](OC(=O)c2ccc(C)[nH]2)[C@@H](O)[C@H](Oc2ccc3c(N4CC(C)NC(C)C4)cc(=O)oc3c2C)OC1(C)C", "note": "(some centres not stated)", "MIC": 2.5},
      {"smiles": "CO[C@@H]1[C@@H](OC(=O)c2ccc(C)[nH]2)[C@@H](O)[C@H](Oc2ccc3c(N4CCN(C)CC4)cc(=O)oc3c2C)OC1(C)C", "MIC": 0.3}
    ]},
    {"test_system": "not listed separately", "test": "pKa value was determined", "type": "physicochemical", "values": [
      {"smiles": "CO[C@@H]1[C@@H](OC(=O)c2ccc(C)[nH]2)[C@@H](O)[C@H](Oc2ccc3c(N4CCNC(C)C4)cc(=O)oc3c2C)OC1(C)C", "note": "(some centres not stated)", "pKa": 8.3},
      {"smiles": "CO[C@@H]1[C@@H](OC(N)=O)[C@@H](O)[C@H](Oc2ccc3c(O)c(NC(=O)c4ccc(O)c(CC=C(C)C)c4)c(=O)oc3c2C)OC1(C)C", "note": "[NOVOBIOCIN]", "pKa": 3.6},
      {"smiles": "CO[C@@H]1[C@@H](OC(=O)c2ccc(C)[nH]2)[C@@H](O)[C@H](Oc2ccc3c(N4CCN(C)CC4)c(Cl)c(=O)oc3c2C)OC1(C)C", "pKa": 7.4},
      {"smiles": "CO[C@@H]1[C@@H](OC(=O)c2ccc(C)[nH]2)[C@@H](O)[C@H](Oc2ccc3c(N4CCC(N(C)C)CC4)cc(=O)oc3c2C)OC1(C)C", "pKa": 9},
      {"smiles": "CCN1CCN(c2cc(=O)oc3c(C)c(O[C@@H]4OC(C)(C)[C@H](OC)[C@@H](OC(=O)c5ccc(C)[nH]5)[C@H]4O)ccc23)CC1", "pKa": 7.5},
      {"smiles": "CO[C@@H]1[C@@H](OC(=O)c2ccc(C)[nH]2)[C@@H](O)[C@H](Oc2ccc3c(N(C)CCN(C)C)cc(=O)oc3c2C)OC1(C)C", "pKa": 8.2},
      {"smiles": "CO[C@@H]1[C@@H](OC(=O)c2ccc(C)[nH]2)[C@@H](O)[C@H](Oc2ccc3c(N4CCN(c5ccccn5)CC4)cc(=O)oc3c2C)OC1(C)C", "pKa": 5.5},
      {"smiles": "CO[C@@H]1[C@@H](OC(=O)c2ccc(C)[nH]2)[C@@H](O)[C@H](Oc2ccc3c(N4CCNCC4)cc(=O)oc3c2C)OC1(C)C", "pKa": 8.3},
      {"smiles": "CO[C@@H]1[C@@H](OC(=O)c2ccc(C)[nH]2)[C@@H](O)[C@H](Oc2ccc3c(N4CC(C)NC(C)C4)cc(=O)oc3c2C)OC1(C)C", "note": "(some centres not stated)", "pKa": 8},
      {"smiles": "CO[C@@H]1[C@@H](OC(=O)c2ccc(C)[nH]2)[C@@H](O)[C@H](Oc2ccc3c(N4CCN(C)CC4)cc(=O)oc3c2C)OC1(C)C", "pKa": 7.3}
    ]}
  ]
}
